Measured values from different studies.
Compare with care: the assays were run in different laboratories.
Target: Ephrin type-A receptor 7 (EPHA7, Homo sapiens, UniProt Q15375)

SMILES	observed	action	technique	tested at	quantity	result
Nc1ncc(-c2nc(N3CCOCC3)nc(N3CCOCC3)n2)c(C(F)F)n1	cell-free assay		competition with immobilised ligand	10 µM	remaining binding	86%
N#CC1(c2ccccn2)CCN(Cc2cc(C(=O)O)c(=O)n3ccccc23)CC1	cell-free assay		competition with immobilised ligand	1 µM	remaining binding	100%
COc1cc(Nc2ncc(F)c(Nc3ccc4c(n3)NC(=O)C(C)(C)O4)n2)cc(OC)c1OC	binding		competition with immobilised ligand	10 µM	inhibition	100%
Cn1cncc1[C@@](O)(COc1ccc(C#N)cc1-c1ccc(OC(F)(F)F)cc1)c1ccc(C#N)cc1	cell-free assay		competition with immobilised ligand	1 µM	remaining binding	100%
COc1ncccc1-c1cnn2ccc(N3CCN(C(=O)OC(C)C)CC3)nc12	binding		competition with immobilised ligand	1 µM	remaining binding	100%
CC(C)(C)c1cc(C=C(C#N)C#N)cc(Br)c1O	enzyme activity	inhibitor		0.5 µM	remaining activity	107%
Cn1cc(-c2cccc(N3CCc4c(sc5c4CC(C)(C)C5)C3=O)c2CO)cc(Nc2ccncn2)c1=O	enzyme activity	inhibitor		1 µM	inhibition	83%
O=c1[nH]c2ccccc2n1C1CCN(Cc2ccc(-c3[nH]c4cc5ncnc5cc4nc3-c3ccccc3)cc2)CC1	cell-free assay			0.5 µM	remaining signal	109%
Cn1cc(-c2cc(F)cc(N3CCn4c(cc5c4CCCC5)C3=O)c2CO)cc(Nc2ccc(N3CCN(C4COC4)CC3)cn2)c1=O	enzyme activity	inhibitor		0.1 µM	inhibition	13%
Cc1nn(C)cc1-c1nc2c(N3CCN(Cc4ccc(Cl)cc4)CC3)c(Cl)cnc2[nH]1	binding		competition with immobilised ligand	1 µM	remaining binding	100%
